Screening data deposited in PubChem by several laboratories.
XBP1 UPR activ: adaptive UPR (XBP1) activation. AID 463104. CHO-XBP1 luciferase reporter, IRE1-XBP1 UPR activation, luminescence; percent of tunicamycin response, DMSO as zero. 330,000 tested, 0.33% active. activation, % at 20 µM;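 active = versus positive control, 20 µM dose yields 30% or more activation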;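 note: 100% = tunicamycin at 10 µg/mL and 0% = DMSO only wells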
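Material: CHO cell line with stable XBP1 luciferase reporter; buffer or medium: F12 medium containing 10% fetal bovine serum; compound: single point, 20 µM final compound, 1% DMSO; incubation: 6 h treatment, 37 °C; measured by: glow luminescence from Steady-Glo reagent; evaluation: activation, % of tunicamycin; control set: tunicamycin high, DMSO low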
UPR CHOP act: apoptotic UPR (CHOP) activation; CHO-CHOP luciferase reporter, luminescence; percent of tunicamycin response over DMSO baseline; activation, % at 10 µM; 330,000 tested, 0.34% active;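 active = at 10 µM dose, activation of 40% or more, normalized to positive control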;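 note: 100% = tunicamycin at 10 µg/mL and 0% = DMSO alone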
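System: CHO-CHOP luciferase reporter cell line | Buffer or medium: F12 medium containing 10% fetal bovine serum | Doses: One dose, 10 µM in 0.5% DMSO | Times: 6 h compound exposure at 37 °C after overnight seeding | Signal: Luciferase luminescence | Read-out: % activation vs tunicamycin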
CHOP inh: blocks CHOP induction under ER stress | CHO-K1 CHOP-promoter luciferase, tunicamycin-induced, 15-18 h | inhibition, % at 10 µM | 220,000 tested, 3.8% active | AID 2732;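 active = compounds that reduced the stress-induced luciferase reporter signal by more than about 70% of percent inhibition, limit read from the data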;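 note: 0% = tunicamycin plus vehicle and 100% = wells without tunicamycin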
PvdQ inh: P. aeruginosa PvdQ acylase inhibition | 340,000 tested, 0.063% active | purified PvdQ acylase, fluorescence plate reader | inhibition, % at 10 µM; in the data active = inhibition above about 30%, passing the limit was not always enough;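 note: 0% = vehicle neutral wells and 100% = reference inhibitor wells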
CHOP confirm: confirmation of CHOP induction inhibitors; inhibition, % at 10 µM; shares compounds with CHOP inh; 2,100 tested, 45% active; AID 504437; CHO-CHOP promoter luciferase reporter, tunicamycin-induced, luminescence;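 active = mean of three repeat readings of reporter signal inhibition above a set limit, cut at about 70% in these data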;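 note: 0% = tunicamycin plus vehicle and 100% = wells lacking tunicamycin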
* = called active by the depositor; / = no result given. Shown is part of a subset that was picked to be rich in hits.

SMILES	XBP1 UPR activ	UPR CHOP act	CHOP inh	PvdQ inh	CHOP confirm
CSc1nc(N)nc(SCC(=O)C23CC4CC(CC(C4)C2)C3)c1C#N	3	0	56	-8	/
O=[N+]([O-])c1c(NCCCO)cc(Sc2ccc(Cl)cc2)c2nonc12	/	/	111*	-3	141*
CCOc1cc(/C=C2/C(=O)ON=C2C)ccc1OCc1ccc(F)cc1	18	24	99*	11	124*
Cc1ccc(CSc2nc3ccncc3n2CC(=O)Nc2cc(C)cc(C)c2)cc1	-1	5	96*	-6	26
CC(NCc1ccc(OCc2ccc(Cl)cc2)cc1)C(O)c1ccccc1 (centres undefined)	27	6	105*	-7	18
Cc1cc(C(=O)COC(=O)c2n[nH]c(=O)c3ccccc23)c(C)n1C(C)C	3	1	/	-2	/
CCCCS(=O)CC(COc1ccc(Cl)cc1)OC(=O)c1ccccc1 (centres undefined)	-3	-1	104*	2	22
Cc1c(C(=O)OC/C(O)=C(\C#N)c2nc3ccccc3[nH]2)oc2ccc(Br)cc12	2	3	103*	-10	13
CC(=O)N(C)C(c1ccc(N(C)C)cc1)c1nnnn1-c1c(C)cccc1C (centres undefined)	-1	-1	-16	6	/
Cc1ccc2oc(-c3cccc(NC(=O)c4cc(-n5cnnc5)ccc4Cl)c3)nc2c1	12	13	102*	-7	49
COCCn1c(-c2ccc(SC)cc2)nc2c1c(=O)[nH]c(=O)n2CC(C)C	4	1	/	-21	/
Cn1c2ccccc2c(=O)c2c(=O)n(C3CCCCC3)c(-c3cccs3)nc21	17	-1	97*	-8	42
COc1cc(/C=N/N(C)c2ccccc2)cc(Cl)c1O	8	6	97*	3	38
Cc1ccc(CN2CCCC(CO)(Cc3ccccc3C)C2)s1 (centres undefined)	2	0	20	-21	/
O=C(Nc1ccc(F)cc1)Nc1ccccc1F	4	6	-3	0	/
Cc1ccnc(NC(=O)Cn2c(=O)oc3cc(S(=O)(=O)N4CCCC4)ccc32)c1	-1	-1	/	-14	/
CNC(=O)c1nnsc1S(=O)c1ccc(Cl)cc1 (centres undefined)	-10	-11	107*	3	8
CCOc1ccc(/C=N/NC(=O)Cc2csc(Nc3cccc(C(F)(F)F)c3)n2)c(OCC)c1	-1	4	21	-5	/
Cc1cc(C)nc(NS(=O)(=O)c2ccc(NC(=O)C3COc4ccccc4O3)cc2)n1 (centres undefined)	1	1	9	5	/
O=C1CC(c2ccccc2)CC2=C1C=Nc1ccccc1N2 (centres undefined)	1	1	4	5	/
CCc1nc2ccccc2c(NC(=O)CN2CC(C)CC(C)C2)c1C (centres undefined)	-3	-1	24	-2	/
Nc1nonc1C(=O)NCCN=Cc1cc(Cc2ccccc2)cc(Br)c1O	0	0	104*	7	12
O=C1C(Nc2ccc(O)cc2)=C/C(=N/S(=O)(=O)c2cccs2)c2ccccc21	/	/	108*	-1	110*
COc1ccc(N(CC(=O)Nc2c(C)n(C)n(-c3ccccc3)c2=O)S(=O)(=O)c2ccc(C)cc2)cc1	0	-1	20	7	/
CCc1ccc(S(=O)(=O)/N=C2\C=CC(=O)c3ccccc32)cc1	18	14	-30	/	/
SMILES	XBP1 UPR activ	UPR CHOP act	CHOP inh	PvdQ inh	CHOP confirm
Cc1ccc(NC(=S)NC(=O)C2CCCCC2)c(Br)c1	7	6	/	-25	/
CCCCc1c(C)c(C#N)c2[nH]c3ccccc3n2c1=O	0	-2	103*	-8	56
Cc1cc(Cl)n2c(nc3ccccc32)c1C#N	/	/	108*	-2	133*
O=C1OC(c2ccccc2)C2(CCCC2)C(=O)C12CCCC2 (centres undefined)	0	-1	57	3	/
CCC1OC23CCCCC2C(C#N)(C(=N)O3)C1(C#N)C#N (centres undefined)	-6	10	10	1	/
COc1ccc(/C=C/C(=O)c2ccc(O)cc2)cc1	3	3	-57	20	/
O=C(Nc1ccc(S(=O)(=O)N2CCOCC2)cc1)c1ccc(CN2CCc3ccccc3C2)cc1	-5	5	101*	/	89*
CCn1ncc(CN2CCN(Cc3cccc(OC)c3)C(CCO)C2)c1C (centres undefined)	-1	-1	20	-17	/
O=C(Nc1cc(Cl)cc(Cl)c1)c1cccc(OC(F)F)c1	6	4	97*	4	24
COc1cccc2cc(/C(=N/O)c3ccc(Br)cc3)oc12	-1	0	106*	4	20
COc1ccc(NC(=O)Nc2ccc(OC)cc2)cc1	4	2	-24	10	/
CCOC(=O)Cn1c(C(=O)OCC)cc2sccc21	-1	1	43	4	/
Cn1c(CCNC(=O)c2ccc(Cl)c(Cl)c2)nnc1SCc1ccc(Cl)c(Cl)c1	-1	-2	100*	-15	52
CCCCC1=CC2=C(c3ccco3)C(=O)C(C)(OC(=O)c3ccc(OC)cc3)C(=O)C2=CN1Cc1ccccc1 (centres undefined)	-2	0	105*	-6	73*
Cc1ccc(/C=N/NC(=O)CCCOc2ccc(Cl)cc2Cl)cc1	-1	0	100*	-11	106*
CSc1cccc(NC(=O)COc2cccc3ccccc23)c1	3	0	106*	-11	16
O=C(CSC1=NS(=O)(=O)c2ccccc21)Nc1ccccc1	-1	5	106*	-35	39
O=C(CN1C(=O)c2ccccc2S1(=O)=O)c1ccc2c(c1)OCCCO2	-11	-11	104*	0	121*
Cc1ccc(N)cc1O	0	-1	/	-5	/
CNC(CC(=O)c1ccc([N+](=O)[O-])cc1)C(Cl)(Cl)Cl (centres undefined)	/	/	110*	-10	-12
COc1ccccc1N1CCN(C(=O)CN(C)S(=O)(=O)c2ccc3c(c2)c(=O)n(C)c(=O)n3C)CC1	-3	2	-9	0	/
O=C(O)c1cc(-c2ccncc2)nc2ccc(S(=O)(=O)N3CCOCC3)cc12	-2	0	24	4	/
CC(C)(C)C1CCc2onc(C(=O)Nc3cccc(O)c3)c2C1 (centres undefined)	4	3	109*	-6	25
CCCC(NS(=O)(=O)c1ccc(-c2ccc(=O)[nH]n2)s1)c1cccs1 (centres undefined)	-2	4	/	6	/
CC1CCCC(NC(=O)COC(=O)/C=C/c2ccc3c(c2)OCO3)C1C (centres undefined)	-1	1	98*	4	96*
